Source: PubChem (Sanford-Burnham Center for Chemical Genomics)
hIAP inh: human IAP inhibition | inhibition, % at 10 µM | 0.12% of 330,000 active | purified IAP, CDP-Star luminescence, 30 min | P09923;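 active = inhibition reaching a set limit with compound at 10 µM in the primary screen, cut at about 35% in these data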
Target sequence (P09923 whole entry, looked up): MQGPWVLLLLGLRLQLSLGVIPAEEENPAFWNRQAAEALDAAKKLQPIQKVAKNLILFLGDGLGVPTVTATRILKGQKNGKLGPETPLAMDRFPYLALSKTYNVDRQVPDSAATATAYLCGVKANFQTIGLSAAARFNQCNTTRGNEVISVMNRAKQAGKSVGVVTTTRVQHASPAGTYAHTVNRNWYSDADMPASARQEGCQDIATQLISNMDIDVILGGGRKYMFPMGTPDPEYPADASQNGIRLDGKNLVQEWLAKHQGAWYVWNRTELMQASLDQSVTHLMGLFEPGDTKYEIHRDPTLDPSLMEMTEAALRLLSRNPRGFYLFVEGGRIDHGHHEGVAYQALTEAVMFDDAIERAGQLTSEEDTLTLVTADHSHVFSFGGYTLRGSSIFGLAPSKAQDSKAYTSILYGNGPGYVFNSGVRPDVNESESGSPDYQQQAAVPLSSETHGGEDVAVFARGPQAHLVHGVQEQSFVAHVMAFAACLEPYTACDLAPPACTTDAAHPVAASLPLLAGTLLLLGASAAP
hIAP activ: human IAP activation | P09923 | purified human IAP, CDP-Star luminescence, 30 min; active compounds read high; 1 = vehicle-only enzyme, 0 = enzyme-free background | activation factor at 10 µM | 0.16% of 330,000 active;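 active = activation factor of the enzyme at least 2-fold when tested at 20 µM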
mIAP block: blocks mouse intestinal alkaline phosphatase; purified mouse IAP, CDP-Star luminescence, 30 min; inhibition, % at 10 µM; 0.2% of 330,000 active; AID 2806;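 active = inhibition of at least 40% at 10 µM in the primary screen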
bIAP inhibitor: blocks bovine intestinal alkaline phosphatase activity; purified bovine IAP, CDP-star luminescence, 30 min; inhibition, % at 20 µM; 190,000 tested, under 10 active;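 active = over 50% inhibition of intestinal alkaline phosphatase at 20 µM in the single-dose screen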
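System: Purified bovine intestinal alkaline phosphatase (IAP) enzyme | Input: IAP diluted 1/65,000,000 in the well | Also added: CDP-star chemiluminescent phosphatase substrate, 30 µM final | Dosing: 20 µM single dose | Times: Enzyme reaction for 30 min at room temperature | Detection: Luminescence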
bIAP activator: intestinal alkaline phosphatase (bovine) activation; purified bovine IAP, CDP-star luminescence, 30 min; active compounds read high; fold of DMSO-control signal, blank-subtracted; AID 1016; activation factor at 20 µM; 0.17% of 200,000 active;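 active = activation factor of 2 or more at 20 µM, a signal rise over negative controls twice the positive control's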
mIAP act: increases mouse intestinal alkaline phosphatase activity; 0.24% of 330,000 active; activation factor at 10 µM; muIAP, CDP-Star luminescence, 30 min; active compounds read high; 1 = vehicle-only enzyme signal, 0 = enzyme-free wells; AID 2805;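 active = activation factor of at least 2 at 20 µM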
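System: Mouse IAP enzyme | Also added: CDP-Star substrate | Dosing: Compounds dispensed in DMSO | Schedule: 30 min enzyme-substrate-compound incubation at room temperature | Technique: Chemiluminescence readout | Control set: DMSO-only wells and no-enzyme negative control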
mIAP inh confirm: mouse IAP inhibition confirmation | shares compounds with mIAP block | purified mouse IAP, CDP-Star luminescence, 30 min | inhibition, % at 10 µM | 4.7% of 11,000 active | AID 434971;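 active = inhibition of at least 40% at 10 µM in either of the two replicates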
Numbers stand for hits. Only some compounds are listed: those with a hit (about 0.77% of all), similar ones and a draw of the others.

Screening O=C(NCC1CC1(Cl)Cl)Nc1ccc(Cl)c(Cl)c1 (stereo not drawn) returned hIAP inh inactive, hIAP activ inactive, mIAP block inactive, mIAP act 2.93 and mIAP inh confirm inactive.
Screening S=c1[nH]nc(-c2ccco2)n1/N=C/C=C/c1ccco1 returned hIAP inh inactive, hIAP activ inactive, mIAP block 69, bIAP inhibitor inactive, bIAP activator inactive, mIAP act inactive and mIAP inh confirm 70.
CCCCCOc1ccc(C(=O)CCC(=O)NNC(=O)c2ccncc2)cc1 was read as hIAP inh inactive, hIAP activ inactive, mIAP block inactive, mIAP act 2.78 and mIAP inh confirm inactive.
`Cc1cc(/C=C2\SC(=S)NC2=O)c(C)n1-c1ccccc1` gave hIAP inh inactive, hIAP activ inactive, mIAP block 43.4, mIAP act inactive and mIAP inh confirm 48.3.
CC1=NN(C(=O)c2ccccc2F)C(O)(c2ccc(Cl)cc2)C1 (stereo not drawn) was read as hIAP inh inactive, hIAP activ inactive, mIAP block inactive and mIAP act inactive.
Screening Cc1ccc(C(=O)N2CCC(N3CCC(C(=O)N4CCOCC4)CC3)CC2)cc1C returned hIAP inh inactive, hIAP activ inactive, mIAP block inactive and mIAP act inactive.
`O=[N+]([O-])c1c(NCc2ccco2)ccc2nonc12` gave hIAP inh inactive, hIAP activ inactive, mIAP block 41.3, mIAP act inactive and mIAP inh confirm 51.1.
Screening O=C1/C(=C\c2ccco2)NC(=S)N1c1ccccc1 returned hIAP inh inactive, hIAP activ inactive, mIAP block inactive, bIAP inhibitor inactive, bIAP activator inactive and mIAP act inactive.
`O=C(NC1CC2CCC(C1)N2C(=O)NC1CCCCC1)NC12CC3CC(CC(C3)C1)C2` (stereo not drawn) gave hIAP inh inactive, hIAP activ inactive, mIAP block inactive, bIAP inhibitor inactive, bIAP activator inactive and mIAP act inactive.
O=C(O)c1ccc2nc(-c3ccco3)c(-c3ccco3)nc2c1 was read as hIAP inh inactive, hIAP activ inactive, mIAP block 47.7, bIAP inhibitor inactive, bIAP activator inactive, mIAP act inactive and mIAP inh confirm 65.9.
CCOc1ccc(-c2c(C(=O)N/N=C/c3ccsc3)nnn2-c2nonc2N)cc1 was read as hIAP inh inactive, hIAP activ inactive, mIAP block inactive and mIAP act inactive.
For CCc1ccc(NC(=O)NCC2CCN(Cc3cccc(Cl)c3)CC2)cc1 the results were hIAP inh inactive, hIAP activ inactive, mIAP block inactive, mIAP act 3.09 and mIAP inh confirm inactive.
Screening O=C(COC(=O)c1ccccc1)Nc1ncc([N+](=O)[O-])s1 returned hIAP inh inactive, hIAP activ inactive, mIAP block 67, mIAP act inactive and mIAP inh confirm 72.
CCN(CC)S(=O)(=O)c1cccc(NC(=O)Nc2cccc(C(F)(F)F)c2)c1 was read as hIAP inh inactive, hIAP activ inactive, mIAP block inactive, bIAP inhibitor inactive, bIAP activator inactive, mIAP act 7.38 and mIAP inh confirm inactive.
Screening Cc1csc(NC(=O)CSc2nncn2C)n1 returned hIAP inh inactive, hIAP activ inactive, mIAP block inactive, bIAP inhibitor inactive, bIAP activator inactive and mIAP act inactive.
For Cn1c(C(=O)Nc2ccc(Cl)cc2)cc2cc(Cl)ccc21 the results were hIAP inh inactive, hIAP activ inactive, mIAP block inactive and mIAP act inactive.
`Cc1ccc(NC(=O)Cn2cnc3c(NCc4ccccc4)ncnc32)cc1C` gave mIAP block inactive and mIAP act inactive.
For O=C(Nc1cccc(Cl)c1)Nc1nc(-c2ccc(Cl)cc2)cs1 the results were hIAP inh inactive, hIAP activ inactive, mIAP block inactive, bIAP inhibitor inactive, bIAP activator inactive, mIAP act 2.88 and mIAP inh confirm inactive.
For CC1Sc2ccc(C(=O)OCc3ccccc3Cl)cc2NC1=O (stereo not drawn) the results were hIAP inh inactive, hIAP activ inactive, mIAP block inactive and mIAP act inactive.
NS(=O)(=O)c1cc(C(=O)NC2CCSc3ccccc32)ccc1Cl (stereo not drawn) was read as hIAP inh inactive, hIAP activ inactive, mIAP block 72, mIAP act inactive and mIAP inh confirm 84.
For O=C(Nc1ccc(Cl)cc1)N[C@@H]1c2c(ccc3ccccc23)OC[C@@H]1CO the results were hIAP inh inactive, hIAP activ inactive, mIAP block inactive, bIAP inhibitor inactive, bIAP activator inactive, mIAP act 13.2 and mIAP inh confirm inactive.
